Assay results from ChEMBL document CHEMBL3774372, “Design, physico-chemical properties and biological evaluation of some new N-[(phenoxy)alkyl]- and N-{2-[2-(phenoxy)ethoxy]ethyl}aminoalkanols as anticonvulsant agents” (Bioorg Med Chem, 2016).
Active and inactive are the calls of the source.

What was measured:
[1] = […] from rat cerebral cortex GABA-gated chloride channel; format: tissue-based
[2] = system: Mus musculus; test: Anticonvulsant activity in mouse assessed as protection against 6 Hz psychomotor seizure at 50 mg/kg, ip after 1 hr; format: functional, organism-based
Method in brief: (§1)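 Suspension in 0.5% methylcellulose given ip to mice; corneal stimulation with 0.2 ms monopolar rectangular pulses at 6 Hz for 3 s from a constant current device, mice restrained then released to observation cage. Protected if normal exploratory behaviour resumed within 10 s of stimulation. Scored as protected/tested, 4 mice per group.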

[3] = system: Mus musculus; test: Anticonvulsant activity in mouse assessed as protection against 6 Hz psychomotor seizure at 50 mg/kg, ip after 2 hrs; format: functional, organism-based; method in brief: as §1
[4] = system: Mus musculus; test: Anticonvulsant activity in mouse assessed as protection against 6 Hz psychomotor seizure at 50 mg/kg, ip after 4 hrs; format: functional, organism-based; method in brief: as §1
[5] = system: Mus musculus; test: Neurotoxicity in mouse at 50 mg/kg, ip after 0.5 hrs by rotarod test; format: toxicity, organism-based; conditions: in vivo
Method in brief: (§2)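 Mice were dosed ip with compound suspended in 0.5% methylcellulose. Rotarod: a 1 in. knurled rod turning at 6 rpm. Neurotoxicity was scored as failure to stay on the rod for at least 1 min in each of three trials. Results are given as the number of animals affected out of the number tested.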

[6] = system: Mus musculus; test: Neurotoxicity in mouse at 50 mg/kg, ip after 1 hr by rotarod test; format: toxicity, organism-based; conditions: in vivo; method in brief: as §2
[7] = system: Mus musculus; test: Neurotoxicity in mouse at 50 mg/kg, ip after 2 hrs by rotarod test; format: toxicity, organism-based; conditions: in vivo; method in brief: as §2
[8] = system: Mus musculus; test: Neurotoxicity in mouse at 50 mg/kg, ip after 4 hrs by rotarod test; format: toxicity, organism-based; conditions: in vivo; method in brief: as §2
[9] = system: Vibrio harveyi; test: Mutagenicity in Vibrio harveyi BB7 assessed as number of colonies after 48 hrs (reference value: 13 to 14 no_unit); format: ADME, organism-based; conditions: in vivo
Method in brief: (§3)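 Vibrio harveyi mutagenicity test: test compound was added to exponentially growing cultures (A600 = 0.1, 30 °C) and grown to OD600 0.3–0.4. Then 5 × 10^6 cells were plated on BOSS agar with neomycin (final 100 µg/mL) and incubated 48 h at 30 °C. Neomycin-resistant colonies were counted. Triplicate; controls were water, DMSO and NQNO 40 ng/mL.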

[10] = system: Vibrio harveyi; test: Mutagenicity in Vibrio harveyi BB7X assessed as number of colonies after 48 hrs (reference value: 15 to 16 no_unit); format: ADME, organism-based; conditions: in vivo; method in brief: as §3
[11] = system: Vibrio harveyi; test: Mutagenicity in Vibrio harveyi BB7M assessed as number of colonies after 48 hrs (reference value: 13 to 14 no_unit); format: ADME, organism-based; conditions: in vivo; method in brief: as §3
[12] = system: Vibrio harveyi; test: Mutagenicity in Vibrio harveyi BB7XM assessed as number of colonies after 48 hrs (reference value: 14 no_unit); format: ADME, organism-based; conditions: in vivo; method in brief: as §3
[13] = system: Vibrio harveyi; test: Antimutagenic activity against Vibrio harveyi BB7 assessed as inhibition of NQNO-induced mutagenicity after 48 hrs; format: functional
Method in brief: (§4)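 V. harveyi cultures grown exponentially to A600 0.1 at 30 °C, exposed to test compound for 15 min, then to NQNO, and grown on to A600 0.3–0.4. 5 × 10⁶ cells plated on BOSS agar with neomycin (100, final). Neomycin-resistant colonies counted after 48 h at 30 °C. Result given as % inhibition of NQNO mutagenicity; three independent repeats.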

[14] = system: Vibrio harveyi; test: Antimutagenic activity against Vibrio harveyi BB7X assessed as inhibition of NQNO-induced mutagenicity after 48 hrs; format: functional; method in brief: as §4
[15] = system: Vibrio harveyi; test: Antimutagenic activity against Vibrio harveyi BB7M assessed as inhibition of NQNO-induced mutagenicity after 48 hrs; format: functional; method in brief: as §4
[16] = system: Vibrio harveyi; test: Antimutagenic activity against Vibrio harveyi BB7XM assessed as inhibition of NQNO-induced mutagenicity after 48 hrs; format: functional; method in brief: as §4
[17] = system: Mus musculus; test: Anticonvulsant activity in mouse assessed as protection against 6 Hz psychomotor seizure at 100 mg/kg, ip after 1 hr; format: functional, organism-based; method in brief: as §1
[18] = system: Mus musculus; test: Anticonvulsant activity in mouse assessed as protection against 6 Hz psychomotor seizure at 100 mg/kg, ip after 2 hrs; format: functional, organism-based; method in brief: as §1
[19] = system: Mus musculus; test: Anticonvulsant activity in mouse assessed as protection against 6 Hz psychomotor seizure at 100 mg/kg, ip after […]; format: functional, organism-based
[20] = system: Mus musculus; test: Anticonvulsant activity in mouse assessed as protection against 6 Hz psychomotor seizure at 100 mg/kg, ip after 4 hrs; format: functional, organism-based; method in brief: as §1
[21] = system: Mus musculus; test: Neurotoxicity in mouse at 100 mg/kg, ip after […] by rotarod test; format: toxicity, organism-based; conditions: in vivo
[22] = system: Mus musculus; test: Anticonvulsant activity in mouse assessed as protection against maximal electric shock-induced seizures at 30 mg/kg, ip measured after 0.5 hrs; format: functional, organism-based
Method in brief: (§5)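 Mice dosed ip with suspension in 0.5% methylcellulose; maximal electroshock applied at the listed time after dosing. Protection = abolition of hindlimb tonic extension component of seizure; reported as animals protected/animals tested.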

[23] = system: Mus musculus; test: Anticonvulsant activity in mouse assessed as protection against maximal electric shock-induced seizures at 30 mg/kg, ip measured after 4 hrs; format: functional, organism-based; method in brief: as §5
[24] = system: Mus musculus; test: Anticonvulsant activity in mouse assessed as protection against maximal electric shock-induced seizures at 100 mg/kg, ip measured after 4 hrs; format: functional, organism-based; method in brief: as §5
[25] = system: Mus musculus; test: Anticonvulsant activity in mouse assessed as protection against subcutaneous pentylenetetrazol-induced seizures at 30 mg/kg, ip measured after 0.5 hrs; format: functional, organism-based
Method in brief: (§6)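 Mice dosed ip as 0.5% methylcellulose suspension; pentylenetetrazole 85 mg/kg in 0.9% NaCl injected subcutaneously into posterior midline, animals watched at least 30 min. Protection = no threshold seizure (single clonic spasm episode lasting ≥5 s); scored protected/tested.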

[26] = system: Mus musculus; test: Anticonvulsant activity in mouse assessed as protection against subcutaneous pentylenetetrazol-induced seizures at 30 mg/kg, ip measured after 4 hrs; format: functional, organism-based; method in brief: as §6
[27] = system: Mus musculus; test: Anticonvulsant activity in mouse assessed as protection against subcutaneous pentylenetetrazol-induced seizures at 100 mg/kg, ip measured after 4 hrs; format: functional, organism-based; method in brief: as §6
[28] = system: Mus musculus; test: Neurotoxicity in mouse at 30 mg/kg, ip after 0.5 hrs by rotarod test; format: toxicity, organism-based; conditions: in vivo; method in brief: as §2
[29] = system: Mus musculus; test: Neurotoxicity in mouse at 30 mg/kg, ip after 4 hrs by rotarod test; format: toxicity, organism-based; conditions: in vivo; method in brief: as §2
[30] = system: Mus musculus; test: Neurotoxicity in mouse at 100 mg/kg, ip after 0.5 hrs by rotarod test; format: toxicity, organism-based; conditions: in vivo; method in brief: as §2
[31] = system: Mus musculus; test: Neurotoxicity in mouse at 100 mg/kg, ip after 4 hrs by rotarod test; format: toxicity, organism-based; conditions: in vivo; method in brief: as §2
[32] = system: Mus musculus; test: Neurotoxicity in mouse at 300 mg/kg, ip after 0.5 hrs by rotarod test; format: toxicity, organism-based; conditions: in vivo; method in brief: as §2
[33] = system: Mus musculus; test: Neurotoxicity in mouse at 300 mg/kg, ip after 4 hrs by rotarod test; format: toxicity, organism-based; conditions: in vivo; method in brief: as §2

C=C(C)[C@@H]1[C@H]2OC(=O)[C@@H]1[C@]1(O)C[C@H]3O[C@]34C(=O)O[C@H]2[C@]14C [PICROTOXININ]
IC50 [1]: 77 nM

Cc1cc(C)c(OCCOCCN[C@@H]2CCCC[C@H]2O)c(C)c1 (racemic)
Activity [2]: inactive
Activity [3]: inactive
Activity [4]: inactive
Activity [5]: Non-toxic
Activity [6]: Non-toxic
Activity [7]: Non-toxic
Activity [8]: Non-toxic
Activity [9]: 20
Activity [10]: 15
Activity [11]: 10
Activity [12]: 26
inhibition (INH) [13]: 62%
inhibition (INH) [14]: 0%
inhibition (INH) [15]: 27%
inhibition (INH) [16]: 0%

Cc1cccc(OCCOCCNC(C)CO)c1C (stereo not drawn)
Activity [17]: Active
Activity [18]: inactive
Activity [19]: Active
Activity [20]: inactive
Activity [21]: Toxic
Activity [22]: inactive
Activity [23]: inactive
Activity [24]: inactive
Activity [25]: inactive
Activity [26]: inactive
Activity [27]: inactive
Activity [28]: Non-toxic
Activity [29]: Non-toxic
Activity [30]: Toxic
Activity [31]: Non-toxic
Activity [32]: Toxic
Activity [33]: Non-toxic
